RanGTP-Impb inh: inhibitors of RanGTP-importin-beta interaction, primary screen, biochemical, FRET, CFP-Ran, YFP-importin-beta, homogeneous; Ran GTPase (GTP-bound) - importin-beta complex; cell-free CFP-Ran/YFP-importin-beta FRET ratio; inhibition, % (no concentration beside the values); 1.1% of 300,000 active; AID 2216, 2009;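 active = more than half of the replicate wells show a fall in the fluorescence ratio signal beyond about 16%, limit read from the data, passing the limit was not always enough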
Runt-CBFb FRET: inhibitors of RUNX1 Runt–CBFb binding, primary screen, biochemical, FRET, Cerulean-Runt, Venus-CBFb, uHTS | Runt-related transcription factor 1 (Homo sapiens) + Core-binding factor subunit beta … | Cerulean-Runt/Venus-CBFb FRET ratio 530/480, 1 h | inhibition, % at 20 µM | 0.46% of 220,000 active | AID 1496, 2009;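 active = inhibition over about 50% at 20 µM in the single-dose screen, limit read from the data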
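System: Cerulean-labeled Runt domain protein | Quantity: 100 nM of each labeled protein | Schedule: 1 h compound exposure, room temperature | Detection: Fluorescence energy transfer, 422 nm excitation, 530/480 nm emission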
DSG3 Ab inh: inhibitors of pemphigus antibody binding to DSG3, primary screen, biochemical, bead-based, flow cytometry, scFv-GFP; DSG3-coupled beads, scFv-anti-DSG3-GFP binding; stronger effect = lower value; Desmoglein-3 (Homo sapiens), P32926; binding (percent of control), % at 10 µM; 0.48% of 310,000 active;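 active = binding more than 3 SD below its plate's average and above zero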;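 note: hits lower antibody fragment binding to DSG3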
pCIP destab: p/CIP-EGFP fusion destabilizers, primary screen, fluorescence, F442A cells | Q05BA5 | 16 h | decrease of EGFP signal, % at 10 µM | 0.01% of 290,000 active;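 active = EGFP signal decrease of at least 30% at 10 µM or well 3 SD below plate mean, unless failing retest; inactive = the rest, including hits failing retest or dose response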
Runt-SMMHC FRET: inhibitors of RUNX1 Runt–CBFb-SMMHC binding, primary screen, biochemical, FRET, Cerulean-Runt, Venus-CBFb-SMMHC, uHTS | Cerulean-Runt/Venus-CBFb-SMMHC FRET ratio 530/480, 1 h | inhibition, % at 20 µM | 0.74% of 220,000 active;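 active = mean inhibition across duplicate retests at 20 µM reaching about 50%, limit read from the data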;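 note: inhibitors lower the FRET ratio by blocking Runt binding to CBFb-SMMHC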
Hck-Nef inh: inhibitors of Nef-activated human Hck kinase, primary screen, biochemical, Z-Lyte FRET, 384-well, Hck-YEEI; Recombinant Hck-YEEI plus Nef, Z-Lyte FRET kinase assay; inhibition, % at 20 µM; 0.68% of 220,000 active;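 active = Hck-Nef kinase inhibition above about 50%, limit read from the data; inactive = inhibition below that limit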
Target sequence (P08631 whole entry, looked up): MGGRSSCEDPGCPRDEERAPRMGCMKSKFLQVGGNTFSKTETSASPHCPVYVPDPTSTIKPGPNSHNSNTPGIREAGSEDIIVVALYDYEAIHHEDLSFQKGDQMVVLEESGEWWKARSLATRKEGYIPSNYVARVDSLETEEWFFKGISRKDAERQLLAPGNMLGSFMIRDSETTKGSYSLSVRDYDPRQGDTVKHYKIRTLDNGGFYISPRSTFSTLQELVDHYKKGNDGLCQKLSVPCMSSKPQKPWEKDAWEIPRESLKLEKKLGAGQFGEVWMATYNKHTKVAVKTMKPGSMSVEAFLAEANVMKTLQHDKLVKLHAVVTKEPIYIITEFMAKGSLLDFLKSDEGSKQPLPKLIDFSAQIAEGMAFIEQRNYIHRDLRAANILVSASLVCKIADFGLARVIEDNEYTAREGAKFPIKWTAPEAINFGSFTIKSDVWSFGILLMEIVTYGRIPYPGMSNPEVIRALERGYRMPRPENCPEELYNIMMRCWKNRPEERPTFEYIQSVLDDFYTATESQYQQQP
Numbers stand for hits; 0 = inactive; - = not tested or not shown. The list is not random: actives were taken first. Their share in the collection is about 2.1%.

SMILES | RanGTP-Impb inh | Runt-CBFb FRET | DSG3 Ab inh | pCIP destab | Runt-SMMHC FRET | Hck-Nef inh
CCCNC(=O)c1c(N)n(Cc2ccc3c(c2)OCO3)c2nc3ccccc3nc12 | - | 0 | 0 | 0 | 0 | 0
CCOC(=O)c1ccc(NC(=O)N2C[C@@H]3C[C@@H](C2)c2cccc(=O)n2C3)cc1 | 0 | - | 0 | 0 | - | -
CCOP(=O)(OCC)C(NC(=O)CC(C)C)C(Cl)(Cl)Cl (centres undefined) | 0 | 0 | 0 | 0 | 0 | 0
CC(C)CCNC(=O)c1c(N)n(Cc2ccc3c(c2)OCO3)c2nc3ccccc3nc12 | 77.2 | 0 | 0 | 0 | 0 | 0
COc1ccc(/C=C2/C(=O)NC(=O)N(Cc3ccco3)C2=O)cc1 | 0 | 0 | - | 0 | 0 | 57.2
CCC1CN1P(=O)(c1ccccc1)N1CC1CC (centres undefined) | - | - | 0 | - | - | -
C=CCN1C(=O)/C(=C/c2ccc(Br)s2)C(=O)NC1=S | 0 | - | 0 | 0 | - | -
O=C1NC(=O)C(=Cc2ccc(-c3ccc(Cl)cc3)o2)C(=O)N1 | 0 | - | 71.6 | 0 | - | -
COc1ccc(N=Cc2c(O)n(-c3ccc(C)cc3)c(=O)[nH]c2=O)cc1 | 0 | 0 | 0 | 0 | 64.4 | 0
CCOP(=O)(OCC)C(C)(C)NC(=O)C(Cl)(Cl)Cl | 84.5 | 0 | - | 0 | 0 | 0
CN1CC=C2C(C#N)=C(N)C(C#N)(C#N)C(c3ccncc3)C2C1 (centres undefined) | 44.9 | 0 | 0 | 0 | 0 | 0
CC1CCOC(=O)C=CC=CC(=O)OC2CC3OC4C5OC5(C)C(O)CC4(COC(=O)C1O)C2(C)C31CO1 (centres undefined) | - | - | 0 | - | - | -
COC(=O)OCC12CCC(O1)C1(C)C(=O)OCC21 (centres undefined) | 0 | 0 | 0 | 0 | 0 | 0
CC(C)CNC(=O)c1c(N)n(Cc2ccc3c(c2)OCO3)c2nc3ccccc3nc12 | 0 | 0 | - | 0 | 55.7 | 0
COC(=O)C1=C(c2cc3ccccc3s2)C[C@@H]2CC[C@H]1N2C(=O)N1CCCCC1 | 0 | - | 0 | - | - | -
CN(C)/C=C1/C(=O)NC(=O)N(CCNc2ncc(C(F)(F)F)cc2Cl)C1=O | 0 | 0 | 0 | 0 | 0 | 153.6
O=C1NC(=O)C(=Cc2ccc(-c3ccc(S(=O)(=O)N4CCOCC4)cc3)o2)C(=O)N1 | 0 | - | 0 | 0 | - | -
CCOP(=O)(OCC)C(NC(=O)c1cccc(C)c1)C(Cl)(Cl)Cl (centres undefined) | 0 | 0 | 0 | 0 | 0 | 0
CCN1C(=O)/C(=C\c2ccc([N+](=O)[O-])s2)C(=O)NC1=S | - | - | - | 0 | 0 | 88.5
CC(O)C1C=CC=CC(=O)OC2CC3OC4C5OC5(C)C(O)CC4(COC(=O)C(O)C(C)CCO1)C2(C)C31CO1 (centres undefined) | - | - | 73.8 | - | - | -
Cc1ccccc1NP(=O)(Oc1ccccc1F)Oc1ccccc1F | 0 | 0 | 0 | 0 | 0 | 0
COc1ccc(CN2C(=O)NC(=O)/C(=C/c3ccc([N+](=O)[O-])o3)C2=O)cc1 | - | - | - | 0 | 0 | 142.2
COc1ccc2c(c1)c(C(=O)O)c(C)n2CC(C)C | 0 | 0 | 0 | 0 | 0 | 0
COc1cc(O)c(C(=O)O)c(-c2cc(O)c(O)cc2C)c1 | 0 | 0 | 0 | 0 | 58.4 | 0
CCOP(=O)(OCC)C(NC(=O)c1cccc([N+](=O)[O-])c1)C(Cl)(Cl)Cl (centres undefined) | 0 | 0 | 83.0 | 0 | 0 | 0
Nc1c(C(=O)NCc2ccco2)c2nc3ccccc3nc2n1CCN1CCCCC1 | 71.4 | 0 | 0 | 0 | 0 | 0
C#C[C@]1(O)CC[C@H]2[C@@H]3CCC4=Cc5nc6nc7ccccc7n6cc5C[C@]4(C)[C@H]3CC[C@@]21C | - | - | 63.5 | - | - | -
CCCCCCCCn1sccc1=O | - | - | 87.1 | - | - | -
COC(=O)C1=C(c2cccc(OCc3ccccc3)c2)C[C@@H]2CC[C@H]1N2C(=O)NCCOc1ccccc1 | - | - | 0 | - | - | -
